Assay results from ChEMBL document CHEMBL1151860, “Asymmetric synthesis and biological evaluation of Danshensu derivatives as anti-myocardial ischemia drug candidates” (Bioorg Med Chem, 2009).
Active and inactive are the calls of the source. The rule behind the calls is not given here.

How the values were obtained:
[1] = species on record: Rattus norvegicus; assay: Cytoprotective effect against hypoxia-induced Sprague-Dawley rat NRVM assessed as increase in cell viability pretreated for 12 hrs before hypoxia induction at 1 umol/L measured after 5 hrs by MTT assay relative to control; format: functional
Outline: (§1)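 Neonatal rat ventricular myocytes were obtained by trypsin digestion, preplated for 2 h, then seeded at 1 × 10⁶ cells/ml in DMEM with 10% FBS, penicillin/streptomycin and 5-bromo-deoxyuridine at 37 °C, 5% CO₂. After 48 h they were given compound for 12 h, then 5 h hypoxia. Viability was read by MTT and damage by LDH leakage; means SE.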

[2] = species on record: Rattus norvegicus; assay: Cytoprotective effect against hypoxia-induced Sprague-Dawley rat NRVM assessed as decrease in LDH leakage pretreated for 12 hrs before hypoxia induction at 1 umol/L relative to control; format: functional; outline: as §1
[3] = Antiapoptotic activity against hypoxia-induced morphological changes in Sprague-Dawley rat NRVM assessed as decrease in nuclei shrunk at 1 umol/l by Heochst dye relative to hypoxia induced control; format: functional
Outline: (§2)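 Cultured neonatal rat ventricular myocytes (trypsin-dissociated, 2 h preplating, DMEM/10% FBS with 5-bromo-deoxyuridine, 37 °C, 5% CO₂) were pretreated 12 h with compound after 48 h culture, then made hypoxic for 5 h. Nuclei were Hoechst-stained to score shrinkage and condensation.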

[4] = Antiapoptotic activity against hypoxia-induced morphological changes in Sprague-Dawley rat NRVM assessed as decrease in nuclear condensation at 1 umol/l by Heochst dye relative to hypoxia induced control; format: functional; outline: as §2
[5] = Antiapoptotic activity against hypoxia-induced Sprague-Dawley rat NRVM assessed as decrease in bax mRNA level at 1 umol/l by RT-PCR; format: functional
[6] = Antiapoptotic activity against hypoxia-induced Sprague-Dawley rat NRVM assessed as decrease in caspase 3 mRNA level at 1 umol/l by RT-PCR; format: functional
[7] = Antiapoptotic activity against hypoxia-induced Sprague-Dawley rat NRVM assessed as increase in bcl2 mRNA level at 1 umol/l by RT-PCR; format: functional
[8] = Antiapoptotic activity against hypoxia-induced Sprague-Dawley rat NRVM assessed as decrease in bax protein level at 1 umol/l by Western blot analysis; format: functional
[9] = Antiapoptotic activity against hypoxia-induced Sprague-Dawley rat NRVM assessed as increase in bcl2 protein level at 1 umol/l by Western blot analysis; format: functional
Outline: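 Myocytes were pretreated 12 h, then made hypoxic for 5 h and lysed at the end of hypoxia. Lysates were spun at 10,000 r/min for 10 min and protein quantified by BCA. Samples were transferred to PVDF and blocked 2 h at RT in TBS with 5% skim milk. For bcl-2, blots were probed 1 h at RT with rabbit anti-rat polyclonal antibody in TBS-T.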

[10] = test system: Rattus norvegicus; assay: Cardioprotective effect in Sprague-Dawley rat myocardial infarction model assessed as decrease in infarct size at 15 mg/kg, ip treated 7 days before myocardial infarction surgery and after 2 days once daily by TTC staining; format: functional, organism-based; design: dose 15 mg/kg; conditions: Myocardium
Outline: (§3)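 Male Sprague-Dawley rats (230–250 g), anaesthetised with 7% chloral hydrate (60 mg/kg ip), intubated and ventilated; left coronary artery ligated (sham: no ligation). Five randomised groups: MI, sham, MI plus drug at 15, 30 or 60 mg/kg ip once daily. Hearts excised 2 days post-ligation, ventricles cut into five transverse slices, 1% TTC at 37 °C for 15 min; unstained area taken as infarct. Means SE.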

[11] = test system: Rattus norvegicus; assay: Cardioprotective effect in Sprague-Dawley rat myocardial infarction model assessed as decrease in infarct size at 30 mg/kg, ip treated 7 days before myocardial infarction surgery and after 2 days once daily by TTC staining; format: functional, organism-based; design: dose 30 mg/kg; conditions: Myocardium; outline: as §3
[12] = test system: Rattus norvegicus; assay: Cardioprotective effect in Sprague-Dawley rat myocardial infarction model assessed as decrease in infarct size at 60 mg/kg, ip treated 7 days before myocardial infarction surgery and after 2 days once daily by TTC staining; format: functional, organism-based; design: dose 60 mg/kg; conditions: Myocardium; outline: as §3
[13] = test system: Rattus norvegicus; assay: Cardioprotective effect in Sprague-Dawley rat myocardial infarction model assessed as decrease in serum LDH level at 15 to 60 mg/kg, ip treated 7 days before myocardial infarction surgery and after 2 days once daily; format: functional, organism-based
Outline: (§4)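 Male Sprague-Dawley rats (230–250 g) were anaesthetised with chloral hydrate (60 mg/kg ip), intubated and ventilated, and the left coronary artery ligated; sham rats were not ligated. Drug at 15, 30 or 60 mg/kg ip was given once daily from 7 days before to 2 days after surgery. Serum LDH, CK, SOD and MDA were measured by diagnostic kit; means SE, n = 6, P < 0.05.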

[14] = test system: Rattus norvegicus; assay: Cardioprotective effect in Sprague-Dawley rat myocardial infarction model assessed as decrease in serum creatine kinase level at 15 to 60 mg/kg, ip treated 7 days before myocardial infarction surgery and after 2 days once daily; format: functional, organism-based; outline: as §4
[15] = test system: Rattus norvegicus; assay: Cardioprotective effect in Sprague-Dawley rat myocardial infarction model assessed as decrease in serum malondialdehyde level at 15 to 60 mg/kg, ip treated 7 days before myocardial infarction surgery and after 2 days once daily; format: functional, organism-based; outline: as §4
[16] = test system: Rattus norvegicus; assay: Cardioprotective effect in Sprague-Dawley rat myocardial infarction model assessed as increase in serum SOD level at 15 to 60 mg/kg, ip treated 7 days before myocardial infarction surgery and after 2 days once daily; format: functional, organism-based; outline: as §4
[17] = species on record: Rattus norvegicus; assay: Antioxidant activity against hypoxia-induced lipid peroxidation in Sprague-Dawley rat NRVM assessed as decrease in malondialdehyde content at 1 umol/l relative to hypoxia control; format: functional
[18] = species on record: Rattus norvegicus; assay: Cytoprotective effect against hypoxia-induced Sprague-Dawley rat NRVM assessed as decrease in cellular damage pretreated for 12 hrs before hypoxia induction at 1 umol/L; format: functional

With COC(=O)C(Cc1ccc(OC(C)=O)c(OC(C)=O)c1)OC(C)=O (racemic) the Activity [1] was “Active” and the Activity [2] was “Active”.

In the case of CC(=O)O/C(=C\c1ccc(O)c(O)c1)C(=O)O, the Activity [1] is reported as “Active”, the Activity [2] is reported as “Active” and the Activity [3] is reported as “Active”. For the same compound, the Activity [4] was “Active”, the Activity [5] was “Active” and the Activity [6] was “Active”. The Activity [7] was “Active”, the Activity [8] was “Active” and the Activity [9] was “Active”. For the same compound, the Activity [10] was “inactive”, the Activity [11] was “inactive” and the Activity [12] was “Active”. For the same compound, the Activity [13] was “Active”, the Activity [14] was “Active” and the Activity [15] was “Active”. The Activity [16] was “Active” and the Activity [17] was “Active”.

With COC(=O)[C@@H](Cc1ccc2c(c1)OCO2)OC(C)=O the Activity [1] was “Active”, the Activity [2] was “Active” and the Activity [18] was “Active”. The Activity [17] was “Active”.

With COC(=O)C(Cc1ccc2c(c1)OCO2)OC(C)=O (racemic) the Activity [1] was “Active” and the Activity [2] was “Active”.

In the case of COC(=O)[C@@H](Cc1ccc(OC(C)=O)c(OC(C)=O)c1)OC(C)=O, the Activity [1] is reported as “Active”, the Activity [2] is reported as “Active” and the Activity [18] is reported as “Active”. The Activity [3] was “Active”, the Activity [4] was “Active” and the Activity [5] was “Active”. For the same compound, the Activity [6] was “Active”, the Activity [7] was “Active” and the Activity [8] was “Active”. For the same compound, the Activity [9] was “Active” and the Activity [17] was “Active”.
